ChEMBL document CHEMBL1124478, “Cardiotonic agents. 5. Fragments from the heterocycle-phenyl-imidazole pharmacophore” (J Med Chem, 1989)

How the values were obtained:
[1] = organism: Mustela putorius furo; assay: 20% increase in contractile force (CF) of ferret papillary muscle; assay type: functional, Muscle tissue
Procedure, shortened: (§1)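 Isolated ferret papillary muscle in vitro. Value is the drug concentration (μM) giving a 20% rise in contractile force, the mean of at least two determinations, with ranges within ±10%. NR means that level was not reached at 100 μM. Responses were also tested with 1 μM propranolol and, for some compounds, 10 μM cimetidine.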

[2] = Inhibition of crude canine cardiac c-AMP phosphodiesterase; design: species or system Canis lupus familiaris
Procedure, shortened: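 Crude cAMP phosphodiesterase came from canine cardiac tissue homogenates. IC50 (μM) is the mean of at least three determinations, with ranges within ±10%. Where 50% inhibition was not reached at 100 μM, the percent inhibition at 100 μM drug was recorded instead.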

[3] = tested on: cAMP phosphodiesterase (Canis familiaris); assay: Inhibition of crude canine cardiac c-AMP phosphodiesterase at 100 uM; settings: Canis lupus familiaris
[4] = organism: Mustela putorius furo; assay: Increase in contractile force (CF) of ferret papillary muscle; NR = not reached at 100 uM; assay type: functional; settings: Muscle tissue; procedure, shortened: as §1

| Structure (SMILES) | C20 [1] [µM] | IC50 [2] [µM] | inhibition [3] [%] | C20 [4] |
| --- | --- | --- | --- | --- |
| COc1ccc(C(=O)N2CCN(c3ccc4c(c3)CCC(=O)N4)CC2)cc1OC [VESNARINONE] | 2.3 | 32 |  |  |
| CC(=O)c1ccc(-n2ccnc2C)cc1 | 25 |  | 15 |  |
| Cc1nc(O)c(C#N)c(NCCc2c[nH]cn2)n1 | 0.2 | 4 |  |  |
| CCc1[nH]c(O)nc1C(=O)c1ccc(-n2ccnc2)cc1 | 0.05 | 2 |  |  |
| Cc1nc(=O)c(C#N)c(NCc2cccnc2)[nH]1 [PELRINONE] | 0.2 | 4 |  |  |
| CCc1[nH]c(O)nc1C(=O)c1ccc(-n2ccnc2C)cc1 | 0.7 |  |  |  |
| CCc1[nH]c(O)nc1C(=O)NCCc1c[nH]cn1 | 10 |  | 25 |  |
| O=C1CCc2cc(-n3ccnc3)ccc2N1 | 1.6 | 71 |  |  |
| CCc1[nH]c(O)nc1C(=O)NCCCn1ccnc1 |  |  | 5 | Not reached |
| CCc1[nH]c(O)nc1C(=O)c1ccccc1 | 2 | 54 |  |  |
| CCc1[nH]c(O)nc1C(=O)OC |  |  | 10 | Not reached |
